The results in this text go back to ChEMBL document CHEMBL4011622, “The Structure-Activity Relationship of a Tetrahydroisoquinoline Class of N-Methyl-d-Aspartate Receptor Modulators that Potentiates GluN2B-Containing N-Methyl-d-Aspartate Receptors” (J Med Chem, 2017).

The target in test [1] is Ionotropic glutamate receptor NMDA 1/2D (Rattus norvegicus, UniProt P35439+Q62645). Briefly: Positive allosteric modulation of recombinant rat GluN1/GluN2D receptor expressed in xenopus laevis oocyte assessed as potentiation of glutamate and glycine-induced current response at holding potential -40mV by two electrode voltage clamp method. In short, it runs like this: (§1)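 Two-electrode voltage clamp at -40 mV, 23°C, pH 7.4 Ba²⁺ recording solution, on Xenopus oocytes expressing rat NMDA receptors. Currents were evoked by 100 µM glutamate plus 30 µM glycine, with compound co-applied (DMSO 0.05–0.5% final). Each compound used at least 4 oocytes from at least 2 frogs.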
A general note: Two-electrode voltage clamp is typically applied to oocytes expressing channels or transporters.

Test [2] concerns the target Glutamate NMDA receptor; Grin1/Grin2c (Rattus norvegicus, UniProt P35439+Q00961). Briefly: Positive allosteric modulation of recombinant rat GluN1/GluN2C receptor expressed in xenopus laevis oocyte assessed as potentiation of glutamate and glycine-induced current response at holding potential -40mV by two electrode voltage clamp method. In short, it runs like this: as §1

In test [3] the target is Ionotropic glutamate receptor NMDA 1/2D (Rattus norvegicus) (UniProt P35439+Q62645). Briefly: Positive allosteric modulation of recombinant rat GluN1/GluN2D receptor expressed in xenopus laevis oocyte assessed as potentiation of glutamate and glycine-induced current response at 30 uM at holding potential -40mV by two electrode voltage clamp method relative to control. In short, it runs like this: as §1

Test [4] deals with T1, Glutamate NMDA receptor; Grin1/Grin2b (Rattus norvegicus) (UniProt P35439+Q00960). Kind of test: Positive allosteric modulation of recombinant rat GluN1/GluN2B receptor expressed in xenopus laevis oocyte assessed as potentiation of glutamate and glycine-induced current response at 30 uM at holding potential -40mV by two electrode voltage clamp method relative to control. The procedure, abridged: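 Two-electrode voltage clamp at -40 mV, 23°C, pH 7.4 Ba²⁺ recording solution, on Xenopus oocytes expressing rat NMDA receptors. Currents were evoked by 100 µM glutamate plus 30 µM glycine, with compound co-applied (DMSO 0.05–0.5% final). […] Each compound used at least 4 oocytes from at least 2 frogs.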

The target in test [5] is T1, Glutamate NMDA receptor; Grin1/Grin2b (Rattus norvegicus). Briefly: Positive allosteric modulation of recombinant rat GluN1/GluN2B receptor expressed in xenopus laevis oocyte assessed as compound concentration required to show two fold increase in glutamate and glycine-induced current response at holding potential -40mV by two electrode voltage clamp method.
Test [6] addresses Glutamate NMDA receptor; Grin1/Grin2b (Rattus norvegicus, UniProt P35439+Q00960). Kind of test: Positive allosteric modulation of recombinant rat GluN1/GluN2B receptor expressed in xenopus laevis oocyte assessed as potentiation of glutamate and glycine-induced current response at holding potential -40mV by two electrode voltage clamp method. The procedure, abridged:
as §1

The target of test [7] is Glutamate NMDA receptor; Grin1/Grin2c (Rattus norvegicus) (UniProt P35439+Q00961). Briefly: Positive allosteric modulation of recombinant rat GluN1/GluN2C receptor expressed in xenopus laevis oocyte assessed as potentiation of glutamate and glycine-induced current response at 30 uM at holding potential -40mV by two electrode voltage clamp method relative to control. The procedure, abridged: as §1

In the case of `CCOc1ccc(OCC2c3ccc(OC(C)C)cc3CCN2C(=S)c2ccc(F)c(Cl)c2)cc1` (stereo unspecified), the EC50 (as a rule, the concentration needed to bring the measured effect to its halfway point) in test [1] is 0.44 µM; in test [2], 0.35 µM; in test [6], 0.84 µM. The Emax – broadly, the greatest response seen or fitted, relative to the assay's reference – in test [3] turned out to be 128%; in test [4], 222%; in test [7], 159%. Further, the CD in test [5] was 17 µM.
Take `CCOc1ccc(OC[C@@H]2c3ccc(OC(C)C)cc3CCN2C(=S)c2cccc(F)c2)cc1`: the EC50 was found to be 0.58 µM in test [1], 0.38 µM in test [2] and 0.49 µM in test [6]. In addition, the maximal response (Emax) in test [3] came out at 179%; in test [4] it was 213%; in test [7], 154%. Further, the CD in test [5] turned out to be 1.4 µM.
For the compound `COc1ccc(OCC2c3ccc(N4CCCCC4)cc3CCN2C(=O)c2cccc(Cl)c2)cc1` (stereo unspecified), the figures for the EC50 in test [1], in test [2] and in test [6] were 4 µM, 2.3 µM and 4.9 µM, respectively. The Activity in test [3] turned out to be 418%; in test [4] it was 213%; in test [7] it was 289%. The Emax in test [3] stood at 464%; in test [4], 221%; in test [7] it was 313%.
Consider `CCC(CC)Oc1ccc2c(c1)CCN(C(=O)c1cccc(Cl)c1)C2COc1ccc(OC)cc1` (stereo unspecified), for which the EC50 in test [1] was found to be 1.7 µM; in test [2] it was 1.6 µM; in test [6], 1.8 µM. In addition, the Activity turned out to be 381% in test [3], 331% in test [4] and 286% in test [7]. Moreover, the Emax was determined as 390% in test [3], 344% in test [4] and 294% in test [7].
Consider `COc1ccc(OCC2c3ccc(OC(C)C)cc3CCN2C(=O)c2ccc(Cl)cc2)cc1` (stereo unspecified), for which the 50% effective concentration (EC50) was determined as 11 µM in test [1], 9.5 µM in test [2] and 12 µM in test [6]. For the same compound, the Activity in test [3] was 244%; in test [4] it was 163%; in test [7], 251%. The Emax in test [3] was 288%; in test [4], 182%; in test [7], 290%.
For the compound `CC(C)Oc1ccc(OCC2c3ccc(OC(C)C)cc3CCN2C(=S)c2cccc(C(F)(F)F)c2)cc1` (stereo unspecified), the EC50 in test [1] stood at 0.33 µM; in test [2], 0.34 µM; in test [6], 0.27 µM. Besides, the Emax came to 133% in test [3], 191% in test [4] and 162% in test [7].
For the compound `CCOc1ccc(OCC2c3ccc(OC(C)C)cc3CCN2C(=S)c2cccc(C(F)(F)F)c2)cc1` (stereo unspecified), the EC50 was determined as 0.45 µM in test [1], 0.35 µM in test [2] and 0.72 µM in test [6]. Further, the Emax in test [3] stood at 128%; in test [4] it was 190%; in test [7], 141%.
Consider `CCOc1ccc(OCC2c3ccc(OC(C)C)cc3CCN2C(=O)c2ccc(F)c(F)c2)cc1` (stereo unspecified), for which the concentration for a half-maximal effect (EC50) in test [1] is 2.9 µM; in test [2] it was 1.8 µM; in test [6], 3.7 µM. The Activity in test [3] worked out at 133%; in test [4] it was 172%; in test [7], 145%. Moreover, the Emax in test [3] stood at 137%; in test [4], 173%; in test [7], 150%.
For the compound `CCOc1ccc2c(c1)CCN(C(=O)c1cccc(Cl)c1)C2COc1ccc(OC)cc1` (stereo unspecified), the EC50 stood at 3 µM in test [1], 2.4 µM in test [2] and 7.8 µM in test [6]. In addition, the Activity in test [3] worked out at 329%; in test [4] it was 158%; in test [7], 285%. The results for the Emax in test [3], in test [4] and in test [7] were 344%, 167% and 294%, respectively.
With `CC(C)Oc1ccc2c(c1)CCN(C(=O)c1cccc(F)c1)C2COc1ccc(OC(F)(F)F)cc1` (stereo unspecified), the results for the EC50 in test [1], in test [2] and in test [6] were 4.1 µM, 2.5 µM and 3.2 µM, respectively. The Activity in test [3] is 136%; in test [4], 124%; in test [7], 154%. Also, the Emax was determined as 137% in test [3], 123% in test [4] and 157% in test [7].
In the case of `COc1ccc(OCC2c3ccc(N(C)C(C)C)cc3CCN2C(=O)c2cccc(Cl)c2)cc1` (stereo unspecified), the EC50 in test [1] amounted to 4 µM; in test [2], 2 µM; in test [6] it was 5.9 µM. In addition, the Activity in test [3] is 500%; in test [4], 228%; in test [7], 404%. Further, the Emax in test [3] amounted to 549%; in test [4], 235%; in test [7] it was 424%.
Take `CC(C)Oc1ccc(OCC2c3ccc(OC(C)C)cc3CCN2C(=S)c2cccc(F)c2)cc1` (stereo unspecified): the EC50 in test [1] came out at 1.2 µM; in test [2] it was 0.7 µM; in test [6], 0.67 µM. Moreover, the results for the maximal response (Emax) in test [3], in test [4] and in test [7] were 154%, 203% and 158%, respectively. Further, the CD in test [5] is 9 µM.
In the case of `COc1ccc(OCC2c3ccc(N4CCOCC4)cc3CCN2C(=O)c2cccc(Cl)c2)cc1` (stereo unspecified), the EC50 in test [1] worked out at 22 µM; in test [2], 4.7 µM; in test [6] it was 9.3 µM. The Activity in test [3] was 231%; in test [4], 146%; in test [7], 273%. The Emax was 413% in test [3], 188% in test [4] and 342% in test [7].
For `CC(C)Oc1ccc(OCC2c3ccc(OC(C)C)cc3CCN2C(=S)c2cccc(Cl)c2)cc1` (stereo unspecified), the EC50 in test [1] amounted to 0.41 µM; in test [2] it was 0.48 µM; in test [6] it was 0.55 µM. In addition, the values for the maximal response (Emax) in test [3], in test [4] and in test [7] were 152%, 209% and 141%, respectively. In test [5], the CD worked out at 4 µM.
On to `COc1ccc(OCC2c3ccc(NC(C)C)cc3CCN2C(=O)c2cccc(Cl)c2)cc1` (stereo unspecified), for which the EC50 in test [1] was 5.1 µM; in test [2], 4.7 µM; in test [6] it was 9.3 µM. In addition, the Activity in test [3] is 333%; in test [4], 138%; in test [7], 239%. Besides, the Emax in test [3] is 363%; in test [4], 141%; in test [7] it was 261%.
For the compound `CCOc1ccc(OCC2c3ccc(OC4CCCC4)cc3CCN2C(=O)c2cccc(F)c2)cc1` (stereo unspecified), the values for the concentration for a half-maximal effect (EC50) in test [1], in test [2] and in test [6] were 4.9 µM, 4.5 µM and 4.4 µM, respectively. The Activity in test [3] stood at 161%; in test [4], 202%; in test [7], 169%. The Emax in test [3] turned out to be 163%; in test [4] it was 210%; in test [7] it was 173%.
As to `CCOc1ccc(OCC2c3ccc(OC(C)C)cc3CCN2C(=O)c2ccc(F)c(Cl)c2)cc1` (stereo unspecified), the values for the EC50 in test [1], in test [2] and in test [6] were 2.2 µM, 1.3 µM and 2.2 µM, respectively. In addition, the Activity in test [3] came out at 133%; in test [4], 169%; in test [7], 159%. Also, the Emax worked out at 137% in test [3], 170% in test [4] and 162% in test [7].
For `COc1ccc(OCC2c3ccc(OC4CCCCC4)cc3CCN2C(=O)c2cccc(Cl)c2)cc1` (stereo unspecified), the figures for the EC50 in test [1], in test [2] and in test [6] were 1.9 µM, 1.2 µM and 2.7 µM, respectively. For the same compound, the values for the Activity in test [3], in test [4] and in test [7] were 309%, 259% and 222%, respectively. Besides, the results for the Emax in test [3], in test [4] and in test [7] were 317%, 265% and 225%, respectively.
Turning to `COc1ccc(OCC2c3ccc(OC(C)C)cc3CCN2C(=O)c2cccc(I)c2)cc1` (stereo unspecified), the values for the EC50 in test [1], in test [2] and in test [6] were 1.6 µM, 0.69 µM and 1.7 µM, respectively. Further, the Activity came out at 408% in test [3], 159% in test [4] and 215% in test [7]. The maximum response (Emax) worked out at 414% in test [3], 172% in test [4] and 310% in test [7].
For the compound `COc1ccc(OCC2c3ccc(N4CCOCC4)cc3CCN2C(=O)c2cccc(Br)c2)cc1` (stereo unspecified), the EC50 worked out at 4.3 µM in test [1], 3 µM in test [2] and 4.8 µM in test [6]. The values for the Activity in test [3], in test [4] and in test [7] were 284%, 152% and 279%, respectively. For the same compound, the Emax came to 425% in test [3], 165% in test [4] and 314% in test [7].
